From ChEMBL document CHEMBL4251704, “Discovery of Pyridopyrimidinones as Potent and Orally Active Dual Inhibitors of PI3K/mTOR” (ACS Med Chem Lett, 2018) come the findings set out here.

Molecules are shown by their SMILES.

For series [1], the target named is T1, Phosphatidylinositol 4,5-bisphosphate 3-kinase catalytic subunit alpha isoform (Homo sapiens, UniProt P42336). Put plainly: Inhibition of PI3Kalpha in human MCF7 cells assessed as reduction in AKT phosphorylation at 1 uM after 2 hrs by ELISA relative to control. The format is cell-based.
T1 sequence (P42336 whole entry, canonical isoform): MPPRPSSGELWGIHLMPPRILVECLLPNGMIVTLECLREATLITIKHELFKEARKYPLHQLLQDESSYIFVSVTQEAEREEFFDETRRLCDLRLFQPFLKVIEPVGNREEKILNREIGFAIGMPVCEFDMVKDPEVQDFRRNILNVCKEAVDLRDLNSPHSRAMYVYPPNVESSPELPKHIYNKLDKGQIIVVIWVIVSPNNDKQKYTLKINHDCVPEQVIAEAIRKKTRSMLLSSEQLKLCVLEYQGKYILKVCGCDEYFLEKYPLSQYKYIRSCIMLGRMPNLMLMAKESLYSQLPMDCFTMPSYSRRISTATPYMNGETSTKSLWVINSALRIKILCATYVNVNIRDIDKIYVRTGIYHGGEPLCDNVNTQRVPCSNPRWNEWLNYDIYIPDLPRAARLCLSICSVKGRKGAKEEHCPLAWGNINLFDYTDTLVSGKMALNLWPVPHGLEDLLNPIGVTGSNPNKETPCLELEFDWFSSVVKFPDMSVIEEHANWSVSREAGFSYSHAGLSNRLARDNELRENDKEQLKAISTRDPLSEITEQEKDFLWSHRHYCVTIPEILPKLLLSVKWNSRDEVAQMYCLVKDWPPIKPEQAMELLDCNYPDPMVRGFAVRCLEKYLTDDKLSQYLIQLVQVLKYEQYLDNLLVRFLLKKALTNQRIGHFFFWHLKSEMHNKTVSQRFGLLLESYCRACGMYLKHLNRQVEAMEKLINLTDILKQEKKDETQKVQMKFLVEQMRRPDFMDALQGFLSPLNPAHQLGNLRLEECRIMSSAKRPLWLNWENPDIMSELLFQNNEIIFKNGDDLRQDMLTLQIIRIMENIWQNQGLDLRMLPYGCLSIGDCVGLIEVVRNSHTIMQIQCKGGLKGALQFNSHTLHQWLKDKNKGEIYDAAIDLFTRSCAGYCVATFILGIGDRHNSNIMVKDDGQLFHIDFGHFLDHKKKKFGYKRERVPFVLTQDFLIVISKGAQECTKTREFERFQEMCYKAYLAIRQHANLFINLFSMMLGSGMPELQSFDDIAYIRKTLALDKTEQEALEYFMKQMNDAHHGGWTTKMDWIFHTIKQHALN
The target of series [2] is T1, Phosphatidylinositol 4,5-bisphosphate 3-kinase catalytic subunit alpha isoform. Put plainly: Inhibition of PI3Kalpha in human MCF7 cells assessed as reduction in AKT phosphorylation after 4 hrs by ADP-Glo assay. Type of series: cell-based. In a few lines:
(§1)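 MCF-7 cells were incubated with compound for 4 h. Phosphorylation of Akt at S473 and of p70s6k at T389 was read by […], and IC50 was derived.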

The target in series [3] is T2, Serine/threonine-protein kinase mTOR (Homo sapiens, UniProt P42345). Briefly: Inhibition of mTOR in human MCF7 cells assessed as reduction in P70S6K phosphorylation after 4 hrs by […] assay. Type of series: cell-based. Put shortly: as §1
A further series deals with PC-3M. Put plainly: Antitumor activity against human PC3M cells xenografted in Balb/c mouse assessed as tumor growth inhibition administered orally once daily for 21 days measured twice a week during compound dosing. Type of series: functional, cell-based. Put shortly:
(§2)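 Nude mice bearing PC-3M tumors received 1, 3 or 10 mg/kg by oral gavage once daily for 21 days, with 10 mice per group.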

Series [4] can be described thus: Volume of distribution at steady state in mouse at 1 mg/kg, iv. Type of series: ADME, organism-based. The note with it: in vivo, read-out: Vdss. In a few lines: (§3)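 Mice were dosed intravenously at 1 mg/kg. The vehicle was either 10% DMSO/65% PEG400/25% H2O or 10% DMSO/80% PEG400/10% H2O, depending on the compound.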
Series [5] deals with Phosphatidylinositol 4,5-bisphosphate 3-kinase catalytic subunit gamma isoform (Homo sapiens, UniProt P48736). Briefly: Inhibition of human PI3K p120gamma using phosphatidylinositol 4,5-bisphosphate as substrate after 30 mins by HTRF assay.
Sequence of Phosphatidylinositol 4,5-bisphosphate 3-kinase catalytic subunit gamma isoform (P48736 whole entry, canonical isoform): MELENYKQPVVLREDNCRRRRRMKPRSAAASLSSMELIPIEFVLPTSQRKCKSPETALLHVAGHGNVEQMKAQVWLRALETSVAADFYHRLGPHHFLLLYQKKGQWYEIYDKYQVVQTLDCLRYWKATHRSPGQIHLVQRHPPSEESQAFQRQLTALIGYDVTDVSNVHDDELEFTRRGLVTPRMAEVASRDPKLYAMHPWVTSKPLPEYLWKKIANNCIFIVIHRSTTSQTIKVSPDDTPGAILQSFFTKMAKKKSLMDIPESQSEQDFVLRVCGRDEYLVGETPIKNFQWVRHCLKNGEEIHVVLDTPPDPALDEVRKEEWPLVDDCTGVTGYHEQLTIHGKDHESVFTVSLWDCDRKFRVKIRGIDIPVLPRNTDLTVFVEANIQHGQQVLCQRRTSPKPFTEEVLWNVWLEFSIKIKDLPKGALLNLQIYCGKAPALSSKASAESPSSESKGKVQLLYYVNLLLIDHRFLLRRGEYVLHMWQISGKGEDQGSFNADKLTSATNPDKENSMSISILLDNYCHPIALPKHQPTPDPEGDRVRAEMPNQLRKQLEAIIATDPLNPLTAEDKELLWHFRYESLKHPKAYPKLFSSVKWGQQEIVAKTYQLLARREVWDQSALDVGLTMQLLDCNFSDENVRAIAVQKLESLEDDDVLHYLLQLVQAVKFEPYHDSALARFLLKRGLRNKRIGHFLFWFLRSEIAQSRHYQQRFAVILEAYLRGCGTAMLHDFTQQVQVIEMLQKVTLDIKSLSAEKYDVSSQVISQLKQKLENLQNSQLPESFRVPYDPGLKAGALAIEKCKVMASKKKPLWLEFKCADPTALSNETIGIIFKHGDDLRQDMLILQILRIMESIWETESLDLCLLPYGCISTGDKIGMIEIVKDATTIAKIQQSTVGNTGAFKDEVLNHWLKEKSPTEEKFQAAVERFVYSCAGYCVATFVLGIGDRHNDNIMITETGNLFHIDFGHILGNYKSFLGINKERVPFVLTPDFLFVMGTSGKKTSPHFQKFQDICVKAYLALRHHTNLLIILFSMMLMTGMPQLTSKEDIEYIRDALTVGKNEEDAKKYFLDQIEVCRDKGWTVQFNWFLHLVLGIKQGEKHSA
Series [6] is described as follows: AUC (0 to last) in mouse at 1 mg/kg, iv. Type of series: ADME, organism-based. Set-up: dose 1 mg/kg, time 0 - last, route intravenous. The note with it: in vivo. Put shortly:
as §3

A short description of series [7]: Half life in mouse at 1 mg/kg, iv. The format is ADME, organism-based. The note with it: in vivo. In a few lines:
as §3

Series [8] addresses PI3-kinase p110-delta/p85-alpha (Homo sapiens, UniProt O00329). Put plainly: Inhibition of human PI3K p110delta/p85alpha using phosphatidylinositol 4,5-bisphosphate as substrate after 30 mins by HTRF assay. The format is protein-complex assay.
The nature of series [9]: Cmax in mouse at 3 mg/kg, po. The format is ADME, organism-based. Set-up: dose 3 mg/kg, route oral. The note with it: in vivo. Put shortly:
(§4)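 Single oral dose of 3 mg/kg to mice, given in 10% DMSO/65% PEG400/25% H2O or in 10% DMSO/80% PEG400/10% H2O depending on the compound. Plasma exposure was measured.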

Series [10] is described as follows: Clearance in mouse at 1 mg/kg, iv. The format is ADME, organism-based. The note with it: in vivo. Put shortly: as §3
Another series deals with PI3K p110 beta/p85 alpha (Homo sapiens, UniProt P42338). Briefly: Inhibition of human PI3K p110beta/p85alpha using phosphatidylinositol 4,5-bisphosphate as substrate after 30 mins by HTRF assay. The format is protein-complex assay.
Sequence of PI3K p110 beta/p85 alpha (P27986 whole entry, canonical isoform): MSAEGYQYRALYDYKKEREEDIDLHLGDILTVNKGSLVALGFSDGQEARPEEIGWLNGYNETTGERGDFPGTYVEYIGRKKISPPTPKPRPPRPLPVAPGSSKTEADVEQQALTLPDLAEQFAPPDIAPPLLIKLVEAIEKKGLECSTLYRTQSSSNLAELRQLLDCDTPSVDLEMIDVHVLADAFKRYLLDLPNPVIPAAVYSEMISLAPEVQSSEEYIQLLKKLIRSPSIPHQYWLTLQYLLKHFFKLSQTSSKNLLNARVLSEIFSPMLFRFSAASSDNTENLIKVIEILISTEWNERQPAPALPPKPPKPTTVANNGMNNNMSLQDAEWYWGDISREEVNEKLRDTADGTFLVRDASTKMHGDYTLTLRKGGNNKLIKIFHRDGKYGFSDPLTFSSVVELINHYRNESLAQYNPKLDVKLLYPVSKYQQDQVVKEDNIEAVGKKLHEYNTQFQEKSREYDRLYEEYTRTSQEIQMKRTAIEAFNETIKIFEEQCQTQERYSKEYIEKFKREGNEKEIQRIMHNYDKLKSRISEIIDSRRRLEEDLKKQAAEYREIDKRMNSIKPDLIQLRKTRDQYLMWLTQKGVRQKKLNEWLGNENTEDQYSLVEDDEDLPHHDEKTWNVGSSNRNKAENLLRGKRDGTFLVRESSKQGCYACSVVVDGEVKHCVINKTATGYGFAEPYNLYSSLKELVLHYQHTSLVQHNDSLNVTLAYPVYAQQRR
Sequence of PI3K p110 beta/p85 alpha (P42338 whole entry, canonical isoform): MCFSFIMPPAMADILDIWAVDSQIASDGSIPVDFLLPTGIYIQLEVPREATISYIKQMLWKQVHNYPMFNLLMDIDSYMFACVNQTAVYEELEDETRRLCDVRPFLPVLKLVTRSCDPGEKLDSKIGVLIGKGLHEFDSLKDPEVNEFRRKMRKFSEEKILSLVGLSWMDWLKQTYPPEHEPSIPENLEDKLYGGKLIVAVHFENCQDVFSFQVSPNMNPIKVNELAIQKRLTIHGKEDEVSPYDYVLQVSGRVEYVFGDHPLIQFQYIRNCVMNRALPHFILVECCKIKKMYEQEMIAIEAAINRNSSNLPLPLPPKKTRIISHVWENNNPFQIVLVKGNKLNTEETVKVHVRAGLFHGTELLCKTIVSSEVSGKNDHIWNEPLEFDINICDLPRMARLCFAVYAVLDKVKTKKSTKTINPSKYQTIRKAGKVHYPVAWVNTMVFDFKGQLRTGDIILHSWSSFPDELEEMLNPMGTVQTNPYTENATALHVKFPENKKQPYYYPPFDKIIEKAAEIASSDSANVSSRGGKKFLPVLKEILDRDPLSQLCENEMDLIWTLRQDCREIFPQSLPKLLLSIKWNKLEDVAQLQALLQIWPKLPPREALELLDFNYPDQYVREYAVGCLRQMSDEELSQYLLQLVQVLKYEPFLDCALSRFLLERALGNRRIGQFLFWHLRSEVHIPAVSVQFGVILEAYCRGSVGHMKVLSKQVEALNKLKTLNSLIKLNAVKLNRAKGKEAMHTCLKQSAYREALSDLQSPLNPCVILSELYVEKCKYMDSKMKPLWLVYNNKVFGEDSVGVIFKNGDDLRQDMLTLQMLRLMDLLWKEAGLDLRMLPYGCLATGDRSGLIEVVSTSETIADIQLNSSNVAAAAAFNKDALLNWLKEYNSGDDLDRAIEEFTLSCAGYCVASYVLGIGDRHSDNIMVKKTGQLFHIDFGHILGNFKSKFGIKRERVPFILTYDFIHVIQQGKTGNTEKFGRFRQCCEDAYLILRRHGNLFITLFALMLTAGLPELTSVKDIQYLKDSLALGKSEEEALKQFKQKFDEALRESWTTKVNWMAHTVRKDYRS
In series [11] the target is T1, Phosphatidylinositol 4,5-bisphosphate 3-kinase catalytic subunit alpha isoform. Put plainly: Inhibition of PI3Kalpha (unknown origin) using PIP2 as substrate measured after 30 mins by HTRF assay.
Series [12] in a line: Protein binding in human plasma. The format is ADME, cell-free.
Series [13] in a line: Protein binding in mouse plasma. Type of series: ADME, cell-free.
A short description of series [14]: Protein binding in rat plasma. Type of series: ADME, cell-free.
Series [15] can be described thus: AUC (0 to last) in mouse at 3 mg/kg, po. The format is ADME, organism-based. Set-up: dose 3 mg/kg, time 0 - last, route oral. The note with it: in vivo. Put shortly:
as §4

Series [16] is described as follows: Oral bioavailability in mouse at 3 mg/kg. The format is ADME, organism-based. The note with it: in vivo. Put shortly:
as §4

The next series concerns Mus musculus. Briefly: Toxicity in Balb/c mouse xenografted with human PC3M cells assessed as body weight loss at 1 to 10 mg/kg, po administered once daily for 21 days measured daily during compound dosing. Type of series: organism-based. The note with it: in vivo, 504 h. Put shortly:
as §2

Series [17] is described as follows: Tmax in mouse at 3 mg/kg, po. The format is ADME, organism-based. The note with it: in vivo. In a few lines:
as §4

The target of series [18] is T2, Serine/threonine-protein kinase mTOR. Briefly: Inhibition of mTOR (unknown origin) using ULight-4E-BP1(Thr37/46) peptide as substrate measured after 2 hrs by HTRF assay.

Sequence of PI3-kinase p110-delta/p85-alpha (P27986 whole entry): as the sequence (P27986 whole entry, canonical isoform) above
Sequence of PI3-kinase p110-delta/p85-alpha (O00329 whole entry): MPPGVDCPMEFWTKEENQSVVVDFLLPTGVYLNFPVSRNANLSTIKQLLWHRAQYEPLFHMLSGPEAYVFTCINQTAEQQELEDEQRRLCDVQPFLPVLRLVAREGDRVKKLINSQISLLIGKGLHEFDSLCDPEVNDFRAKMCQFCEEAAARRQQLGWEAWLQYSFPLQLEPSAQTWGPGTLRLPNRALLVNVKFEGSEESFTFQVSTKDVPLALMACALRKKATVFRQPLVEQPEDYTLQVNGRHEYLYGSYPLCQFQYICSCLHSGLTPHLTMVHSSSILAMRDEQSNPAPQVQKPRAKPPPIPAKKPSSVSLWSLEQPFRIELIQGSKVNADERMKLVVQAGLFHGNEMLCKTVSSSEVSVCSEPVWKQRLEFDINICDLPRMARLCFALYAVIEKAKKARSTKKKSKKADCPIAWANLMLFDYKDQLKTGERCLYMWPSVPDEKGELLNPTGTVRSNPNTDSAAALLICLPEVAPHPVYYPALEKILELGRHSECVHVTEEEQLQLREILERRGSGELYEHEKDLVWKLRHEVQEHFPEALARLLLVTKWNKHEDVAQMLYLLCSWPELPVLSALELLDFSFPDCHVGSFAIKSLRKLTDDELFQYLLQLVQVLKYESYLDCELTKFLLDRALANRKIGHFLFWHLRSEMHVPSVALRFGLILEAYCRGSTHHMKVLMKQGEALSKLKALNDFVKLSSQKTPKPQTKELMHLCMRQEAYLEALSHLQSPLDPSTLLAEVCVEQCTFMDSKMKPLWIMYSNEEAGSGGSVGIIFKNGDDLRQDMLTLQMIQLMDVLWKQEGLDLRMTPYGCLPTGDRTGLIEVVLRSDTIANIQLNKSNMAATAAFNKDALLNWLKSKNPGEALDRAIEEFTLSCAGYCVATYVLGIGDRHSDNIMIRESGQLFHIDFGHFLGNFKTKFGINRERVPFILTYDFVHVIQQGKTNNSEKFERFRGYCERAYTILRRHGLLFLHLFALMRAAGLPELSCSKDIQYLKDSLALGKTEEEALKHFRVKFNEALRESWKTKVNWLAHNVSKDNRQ

For `COc1ncc(-c2ccc3nccc(=O)n3c2)cc1NS(=O)(=O)c1ccc(Cl)cc1`, the inhibition in [1] amounted to 96%. Besides, the results for the IC50 in series [2] and in [3] were 0.0488 µM and 0.223 µM, respectively.

`O=c1ccnc2ccc(-c3cnc(Cl)c(NS(=O)(=O)c4ccccc4F)c3)cn12`: the inhibition in [1] worked out at 91%. Moreover, the IC50 in series [2] was 0.0344 µM; in [3], over 0.4 µM.

On to `COc1ncc(-c2ccc3ncc(C)c(=O)n3c2)cc1NS(=O)(=O)c1ccc(F)cc1F`, for which the inhibition in series [1] amounted to 90%. Further, the IC50 is 0.0279 µM in series [2] and 0.119 µM in series [3].

In the case of `COc1ncc(-c2ccc3nccc(=O)n3c2)cc1NS(=O)(=O)c1ccccc1`, the inhibition in series [1] was 95%. Further, the results for the IC50 in series [2] and in series [3] were 0.0988 µM and 0.198 µM, respectively.

For `COc1ncc(-c2ccc3nccc(=O)n3c2)cc1NS(=O)(=O)c1ccc(C(F)(F)F)cc1`, the inhibition in [1] amounted to 94%. For the same molecule, the IC50 in series [2] worked out at 0.0487 µM; in series [3], 0.163 µM.

For the molecule `COc1ncc(-c2cn3c(=O)ccnc3cn2)cc1NS(=O)(=O)c1ccc(F)cc1F`, the inhibition in series [1] amounted to 29%.

In the case of `COc1ncc(-c2ccc3nncc(N4CCOCC4)c3c2)cc1NS(=O)(=O)c1ccc(F)cc1F`, the inhibition in series [1] turned out to be 75%.

In the case of `COc1ncc(-c2ccc3nccc(=O)n3c2)cc1NS(=O)(=O)c1cc(F)ccc1F`, the inhibition in [1] was found to be 96%. Further, the IC50 in series [2] amounted to 0.045 µM; in series [3] it was 0.108 µM.

Take `Cc1ncc(-c2ccc3nccc(=O)n3c2)cc1NS(=O)(=O)c1ccc(F)cc1`: the inhibition in series [1] was 85%.

As for `CCc1ncc(-c2ccc3nccc(=O)n3c2)cc1NS(=O)(=O)c1ccc(F)cc1F`, the inhibition in series [1] turned out to be 86%.

Turning to `CCS(=O)(=O)Nc1cc(-c2ccc3nccc(=O)n3c2)cnc1OC`, the inhibition in [1] stood at 53%.

On to `COc1ncc(-c2ccc3nccc(=O)n3c2)cc1NS(=O)(=O)C1CC1`, for which, in series [1], the inhibition came out at 76%.

Consider `O=c1ccnc2ccc(-c3cnc(Cl)c(NS(=O)(=O)c4ccc(F)cc4F)c3)cn12`, for which the inhibition in series [1] amounted to 92%. In addition, the half-maximal inhibitory concentration (IC50) in series [2] is 0.0328 µM; in series [3], over 0.4 µM.

Turning to `Cc1ncc(-c2ccc3nccc(=O)n3c2)cc1NS(=O)(=O)c1ccccc1F`, in series [1], the inhibition is 82%.

Take `COc1ncc(-c2ccc3nccc(=O)n3c2)cc1NS(=O)(=O)c1cc(F)cc(F)c1`: the inhibition in [1] is 98%. Besides, the values for the IC50 in series [2] and in series [3] were 0.0782 µM and 0.0772 µM, respectively.

With `COc1ncc(-c2ccc3nccc(=O)n3c2)cc1NS(=O)(=O)c1ccccc1F`, the inhibition in [1] was 94%. Besides, the IC50 was 0.141 µM in series [2] and over 0.4 µM in [3].

Take `CCOc1ncc(-c2ccc3nccc(=O)n3c2)cc1NS(=O)(=O)c1ccccc1F`: in [1], the inhibition came out at 60%.

As for `Cc1ncc(-c2ccc3nccc(=O)n3c2)cc1NS(=O)(=O)c1ccc(F)cc1F`, the inhibition in [1] worked out at 81%.

As for `CCOc1cnc2ccc(-c3cnc(OC)c(NS(=O)(=O)c4ccc(F)cc4F)c3)cn2c1=O`, the inhibition in [1] came out at 76%.

Take `COc1ccc(S(=O)(=O)Nc2cc(-c3ccc4nccc(=O)n4c3)cnc2OC)cc1`: the inhibition in series [1] stood at 95%. For the same molecule, the IC50 stood at 0.0541 µM in series [2] and 0.138 µM in [3].

`COc1ncc(-c2cnc3nccc(-c4cnn(C)c4)c3c2)cc1NS(=O)(=O)c1ccc(F)cc1F`: in series [1], the inhibition stood at 47%.

In the case of `COc1ncc(-c2ccc3ncc(Cl)c(=O)n3c2)cc1NS(=O)(=O)c1ccc(F)cc1F`, the TGI result with PC-3M was “Dose-dependent effect”. Also, the Vd in series [4] is 0.472 L/kg. Further, the IC50 in series [5] was determined as 0.001 µM; in series [8] it was 0.016 µM; in [2], 0.0116 µM; on PI3K p110 beta/p85 alpha it was 0.034 µM; in [3], 0.0892 µM; in series [11], 0.0034 µM. The IC50 in [18] worked out at 0.0047 µM. In addition, the AUC(0-t) in series [6] was 11900 ng·h/mL; in [15], 38600 ng·h/mL. Moreover, the half-life in series [7] was 3 h. Besides, the Cmax in series [9] was 5450 ng/mL. In series [10], this molecule registered a clearance of 1.4 mL/min/kg. The inhibition in series [1] came out at 93%. Besides, the fraction unbound in series [12] was under 0.01; in series [13] it was 0.005; in [14], under 0.01. The bioavailability in series [16] turned out to be 108%. Also, in the series on Mus musculus, the Activity result is “Non-Toxic”. In addition, the Tmax in [17] amounted to 2.67 h.

`COc1ncc(-c2ccc3nccc(=O)n3c2)cc1NS(=O)(=O)c1ccccc1C`: in series [1], the inhibition was found to be 94%. The figures for the IC50 in series [2] and in [3] were 0.0239 µM and 0.153 µM, respectively.

`COc1ncc(-c2ccc3nccc(=O)n3c2)cc1NS(=O)(=O)c1cccc(F)c1`: the inhibition in series [1] came out at 96%. Further, the IC50 in series [2] was 0.067 µM; in [3], 0.064 µM.

On to `CCc1ncc(-c2ccc3nccc(=O)n3c2)cc1NS(=O)(=O)c1ccccc1F`, for which the inhibition in series [1] is 81%.

For `COc1ncc(-c2ccc3nccc(=O)n3c2)cc1NS(=O)(=O)CC(F)(F)F`, the inhibition in series [1] was 78%.

Take `COc1ncc(-c2cc3c(N4CCNC(=O)C4)ncnc3cn2)cc1NS(=O)(=O)c1ccc(F)cc1F`: the inhibition in series [1] stood at 50%.

Take `COc1ncc(-c2ccc3nccc(=O)n3n2)cc1NS(=O)(=O)c1ccc(F)cc1F`: the inhibition in series [1] turned out to be 63%.

In the case of `COc1ncc(-c2ccc3nccc(=O)n3c2)cc1NS(=O)(=O)c1ccc(C#N)cc1`, the inhibition in series [1] was 94%. In addition, the IC50 stood at 0.0574 µM in [2] and 0.246 µM in series [3].

Turning to `COc1ncc(-c2ccc3nccc(=O)n3c2)cc1NS(=O)(=O)c1ccc(F)cc1`, the inhibition in [1] is 95%. For the same molecule, the IC50 in [2] was found to be 0.0807 µM; in series [3], 0.106 µM.

Regarding `COc1ncc(-c2ccc3nccc(=O)n3c2)cc1NS(=O)(=O)c1ccc(F)cc1F`, the Vd in series [4] was found to be 0.443 L/kg. For the same molecule, the values for the AUC(0-t) in [6] and in [15] were 3280 ng·h/mL and 13800 ng·h/mL, respectively. Besides, the half-life in [7] is 1 h. The peak concentration (Cmax) in [9] came to 4080 ng/mL. Also, in [10], the clearance is 5.15 mL/min/kg. Besides, the inhibition in [1] came to 98%. Also, the IC50 in [2] was 0.016 µM; in series [3], 0.066 µM; in series [11], 0.0031 µM; in series [18], 0.0192 µM. The fraction unbound stood at 0.005 in [12], 0.019 in [13] and 0.008 in series [14]. Also, in [16], the bioavailability was found to be 139%. For the same molecule, in series [17], the time of peak concentration (Tmax) was found to be 0.333 h.
